# Active and inactive are the calls of the source. The rule behind the calls is not given here.
# Key:
# [1] = tested on: PC-3; assay: Growth inhibition of human PC3 cells after 72 hrs by MTT assay; type: functional, cell-based; details: PC-3, 72 h
# Method in brief: (§1)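 MTT colorimetric growth assay. Cells are seeded at 10,000–40,000 cells/mL depending on cell type and allowed to plate for 24 h, then cultured 72 h with or without compound. Formazan from mitochondrial MTT reduction is read spectrophotometrically at 570 nm (reference 630 nm). IC50 is the growth-inhibitory concentration.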
# [2] = tested on: A549; assay: Growth inhibition of human A549 cells after 72 hrs by MTT assay; type: functional, cell-based; details: A549, 72 h; method in brief: as §1
# [3] = Growth inhibition of human U373 cells after 72 hrs by MTT assay; type: functional, cell-based, U-373MG ATCC; details: U373 MG; method in brief: as §1
# [4] = tested on: MCF7; assay: Growth inhibition of human MCF7 cells after 72 hrs by MTT assay; type: functional, cell-based; details: MCF7, 72 h; method in brief: as §1
# [5] = Growth inhibition of human OE21 cells after 72 hrs by MTT assay; type: functional, cell-based; details: OE21, 72 h; method in brief: as §1
# [6] = tested on: SK-MEL; assay: Growth inhibition of human SK-MEL cells after 72 hrs by MTT assay; type: functional, cell-based; method in brief: as §1
# [7] = tested on: U-373MG ATCC; assay: Cytostatic activity against human U373 cells assessed as increase in mitosis duration at 10 uM after 3 days by quantitative video microscopy relative to control; type: functional, cell-based
# Method in brief: (§2)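 Human U373 glioblastoma cultures are recorded by quantitative videomicroscopy with or without compound. In-house software scores mitosis duration (min) and mitosis number, with number normalized to initial cell count at t = 0 h. Values are compared with untreated control.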
# [8] = tested on: U-373MG ATCC; assay: Anticancer activity against human U373 cells assessed as reduction in cell proliferation at 10 uM for 3 days by quantitative video microscopy relative to control; type: functional, cell-based
# Method in brief: (§3)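 U373 glioblastoma cells filmed by computer-assisted phase-contrast (quantitative videomicroscopy) over three days of culture with or without compound. Cell population growth is judged from morphology: reduced proliferation is taken as cytostatic effect, direct cell killing as cytotoxic effect, and round-shaped cells as cell death. Comparison is against untreated control.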
# [9] = tested on: U-373MG ATCC; assay: Anticancer activity against human U373 cells assessed as cell death at 10 uM for 3 days by quantitative video microscopy; type: functional, cell-based; method in brief: as §3
# [10] = tested on: U-373MG ATCC; assay: Cytostatic activity against human U373 cells assessed as decrease in mitosis duration at 5 uM after 3 days by quantitative video microscopy relative to control; type: functional, cell-based; method in brief: as §2
# [11] = tested on: U-373MG ATCC; assay: Anticancer activity against human U373 cells assessed as reduction in cell proliferation at 5 uM for 3 days by quantitative video microscopy relative to control; type: functional, cell-based; method in brief: as §3
# [12] = tested on: U-373MG ATCC; assay: Anticancer activity against human U373 cells assessed as cell death at 5 uM for 3 days by quantitative video microscopy; type: functional, cell-based; method in brief: as §3
SMILES,IC50 [1] [µM],IC50 [2] [µM],IC50 [3] [µM],IC50 [4] [µM],IC50 [5] [µM],IC50 [6] [µM],Activity [7],Activity [8],Activity [9],Activity [10],Activity [11],Activity [12]
CC(C)=CCC/C(C)=C/COc1ccc(C2CC2C(=O)NNC(=O)c2ccncc2)cc1 (stereo not drawn),> 100,78,84,,,,,,,,,
COc1ccc(C2CC2c2nnc3c4ccccc4cnn23)cc1 (stereo not drawn),29,40,28,29,26,40,,,,,,
FC(F)(F)Oc1ccc(C2CC2c2nnc3c4ccccc4cnn23)cc1 (stereo not drawn),49,37,37,37,30,57,,,,,,
COc1ccc(C2CC2C(=O)NNC(=O)c2ccncc2)cc1 (stereo not drawn),> 100,> 100,> 100,,,,,,,,,
COc1ccc(C2CC2C(=O)NNc2nncc3ccccc23)cc1 (stereo not drawn),64,96,83,72,48,68,,,,,,
CC(C)=CCOc1ccc(C2CC2C(=O)NNC(=O)c2ccncc2)cc1 (stereo not drawn),> 100,> 100,> 100,,,,,,,,,
O=C(NNc1nncc2ccccc12)C1CC1c1ccc(OC(F)(F)F)cc1 (stereo not drawn),92,87,85,54,42,29,,,,,,
O=C(NNc1nncc2ccccc12)C1CC1c1ccc(OCC(F)(F)F)cc1 (stereo not drawn),67,48,25,8,17,29,,,,,,
O=C(NNC(=O)C1CC1c1ccc(OC(F)(F)F)cc1)c1ccncc1 (stereo not drawn),> 100,56,37,,,,,,,,,
CC(C)=CCOc1ccc(C2CC2C(=O)NNc2nncc3ccccc23)cc1 (stereo not drawn),81,82,81,69,38,67,,,,,,
O=C(NNC(=O)C1CC1c1ccc(OCC(F)(F)F)cc1)c1ccncc1 (stereo not drawn),44,10,19,34,31,81,,,,,,
CC(C)=CCC/C(C)=C/COc1ccc(C2CC2c2nnc3c4ccccc4cnn23)cc1 (stereo not drawn),8,45,63,9,5,72,,,,,,
CCOc1ccc(C2CC2C(=O)NNc2nncc3ccccc23)cc1 (stereo not drawn),94,> 100,91,,,,,,,,,
CC(C)=CCC/C(C)=C/COc1ccc(C2CC2C(=O)NNc2nncc3ccccc23)cc1 (stereo not drawn),24,36,9,23,9,25,Active,Active,inactive,,,
CCOc1ccc(C2CC2C(=O)NNC(=O)c2ccncc2)cc1 (stereo not drawn),> 100,43,63,,,,,,,,,
CC(C)=CCOc1ccc(C2CC2c2nnc3c4ccccc4cnn23)cc1 (stereo not drawn),22,56,4,19,8,26,,,,Active,Active,inactive
FC(F)(F)COc1ccc(C2CC2c2nnc3c4ccccc4cnn23)cc1 (stereo not drawn),38,64,58,37,9,29,,,,,,
CCOc1ccc(C2CC2c2nnc3c4ccccc4cnn23)cc1 (stereo not drawn),> 100,66,44,,,,,,,,,

# Source: ChEMBL document CHEMBL1156155, “Synthesis and anticancer activity evaluation of 2(4-alkoxyphenyl)cyclopropyl hydrazides and triazolo phthalazines” (Bioorg Med Chem, 2010)
